Test results published in ChEMBL document CHEMBL4364345, “Synthesis and evaluation of 1,3,4-oxadiazole derivatives for development as broad-spectrum antibiotics” (Bioorg Med Chem, 2019).
Converted amounts (≈) assume the structure as drawn.

How the values were obtained:
Bacteroides fragilis [1] = experiment: Antimicrobial activity against Bacteroides fragilis ATCC 25285 by broth microdilution method; format: functional
Outline: (§1)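 MICs were set by broth microdilution following EUCAST guidelines, from three independent experiments reported as values or ranges. MICs were measured only where disk-diffusion inhibition diameters were 9 mm or more.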

Klebsiella pneumoniae = experiment: Antimicrobial activity against Klebsiella pneumoniae clinical isolate at 50 ug/disk incubated for 20 +/- 4 hrs by agar disk diffusion method; format: functional; settings: read-out: DIZ
Outline: (§2)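 Agar disk diffusion on Mueller-Hinton agar swab-seeded from a 0.5 McFarland inoculum (about 10^8 CFU/ml). Cellulose discs got 50 μg compound (10 μl of 5 g/L in DMSO); a 10 μL DMSO disc was the control. Incubated aerobically at 35 ± 2 °C for 20 ± 4 h, then growth-inhibition diameters measured.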

Enterococcus faecalis [2] = experiment: Synergistic antimicrobial activity against Enterococcus faecalis ATCC 29212 assessed as DIZ at 50 ug/disk incubated for 20 +/- 4 hrs in presence of rifampicin by agar disk diffusion method (reference value: 20 millimeter); format: functional; settings: read-out: DIZ
Escherichia coli [3] = experiment: Antimicrobial activity against TolC deficient Escherichia coli BW25113 by broth microdilution method; format: functional
Outline: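 MIC by broth microdilution per EUCAST guidelines, in E. coli BW25113 and its previously described deletion derivative.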

Huh-7 = experiment: Cytotoxicity against human HuH7 cells assessed as decrease in cell viability in MTT assay; format: cell-based
Outline: (§3)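 Cell viability was measured by MTT on a robotic screening platform. Residual viability was expressed as a percentage of the mean viable cells in DMSO-treated controls. Under 25-30% viability was considered cytotoxic, and IC50 values were derived.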

Enterococcus faecium [4] = experiment: Synergistic antimicrobial activity against Enterococcus faecium AUS0004 assessed as DIZ at 50 ug/disk incubated for 20 +/- 4 hrs in presence of rifampicin by agar disk diffusion method (reference value: 10 millimeter); format: functional; settings: read-out: DIZ
Morganella morganii [5] = experiment: Antimicrobial activity against Morganella morganii EB6 clinical isolate at 50 ug/disk incubated for 20 +/- 4 hrs by agar disk diffusion method; format: functional; settings: read-out: DIZ; outline: as §2
Enterococcus faecium [6] = experiment: Synergistic antimicrobial activity against Enterococcus faecium AUS0004 assessed as DIZ at 50 ug/disk incubated for 20 +/- 4 hrs in presence of gentamicin by agar disk diffusion method (reference value: 17 millimeter); format: functional; settings: read-out: DIZ
Escherichia coli [7] = experiment: Antimicrobial activity against Escherichia coli BW25113 at 10 mM/disk incubated for 20 +/- 4 hrs by agar disk diffusion method; format: functional; settings: read-out: DIZ
MCF7 = experiment: Cytotoxicity against human MCF7 cells assessed as decrease in cell viability in MTT assay; format: cell-based; outline: as §3
Morganella morganii [8] = experiment: Antimicrobial activity against Morganella morganii EB8clinical isolate at 50 ug/disk incubated for 20 +/- 4 hrs by agar disk diffusion method; format: functional; settings: EB8, read-out: DIZ; outline: as §2
[9] = tested on: Mycolicibacterium fortuitum; experiment: Antimicrobial activity against Mycobacterium fortuitum clinical isolate by broth microdilution method; format: functional; outline: as §1
Listeria monocytogenes [10] = experiment: Synergistic antimicrobial activity against Listeria monocytogenes clinical isolate assessed as DIZ at 50 ug/disk incubated for 20 +/- 4 hrs in presence of moxalactam by agar disk diffusion method (reference value: 13 millimeter); format: functional; settings: read-out: DIZ
[11] = tested on: Staphylococcus epidermidis; experiment: Antimicrobial activity against Staphylococcus epidermidis clinical isolate by broth microdilution method; format: functional; outline: as §1
Enterococcus faecium [12] = experiment: Synergistic antimicrobial activity against Enterococcus faecium AUS0004 assessed as DIZ at 50 ug/disk incubated for 20 +/- 4 hrs in presence of streptomycin by agar disk diffusion method (reference value: 22 millimeter); format: functional; settings: read-out: DIZ
Listeria monocytogenes [13] = experiment: Antimicrobial activity against Listeria monocytogenes clinical isolate by broth microdilution method; format: functional; outline: as §1
Enterococcus faecalis [14] = experiment: Antimicrobial activity against Enterococcus faecalis ATCC 29212 at 50 ug/disk incubated for 20 +/- 4 hrs by agar disk diffusion method; format: functional; settings: read-out: DIZ; outline: as §2
Enterococcus faecalis [15] = experiment: Synergistic antimicrobial activity against Enterococcus faecalis ATCC 29212 assessed as DIZ at 50 ug/disk incubated for 20 +/- 4 hrs in presence of streptomycin by agar disk diffusion method (reference value: 18 millimeter); format: functional; settings: read-out: DIZ
Enterococcus faecium [16] = experiment: Synergistic antimicrobial activity against Enterococcus faecium AUS0004 assessed as DIZ at 50 ug/disk incubated for 20 +/- 4 hrs in presence of imipenem by agar disk diffusion method (reference value: 6 millimeter); format: functional; settings: read-out: DIZ
Proteus mirabilis = experiment: Antimicrobial activity against Proteus mirabilis clinical isolate at 50 ug/disk incubated for 20 +/- 4 hrs by agar disk diffusion method; format: functional; settings: read-out: DIZ; outline: as §2
Enterococcus faecium [17] = experiment: Antimicrobial activity against Enterococcus faecium AUS0004 by broth microdilution method; format: functional; outline: as §1
Enterococcus faecium [18] = experiment: Synergistic antimicrobial activity against Enterococcus faecium AUS0004 assessed as DIZ at 50 ug/disk incubated for 20 +/- 4 hrs in presence of ampicillin by agar disk diffusion method (reference value: 6 millimeter); format: functional; settings: read-out: DIZ
[19] = tested on: Staphylococcus epidermidis; experiment: Antimicrobial activity against Staphylococcus epidermidis clinical isolate at 50 ug/disk incubated for 20 +/- 4 hrs by agar disk diffusion method; format: functional; settings: read-out: DIZ; outline: as §2
Escherichia coli [20] = experiment: Antimicrobial activity against arfA-arfB TolC deficient Escherichia coli BW25113 by agar disk diffusion method; format: functional
Enterococcus faecium [21] = experiment: Synergistic antimicrobial activity against Enterococcus faecium AUS0004 assessed as DIZ at 50 ug/disk incubated for 20 +/- 4 hrs in presence of erythromycin by agar disk diffusion method (reference value: 6 millimeter); format: functional; settings: read-out: DIZ
Enterococcus faecium [22] = experiment: Antimicrobial activity against Enterococcus faecium HM1070 at 50 ug/disk incubated for 20 +/- 4 hrs by agar disk diffusion method; format: functional; settings: read-out: DIZ; outline: as §2
Enterococcus faecium [23] = experiment: Antimicrobial activity against Enterococcus faecium AUS0004 at 50 ug/disk incubated for 20 +/- 4 hrs by agar disk diffusion method; format: functional; settings: read-out: DIZ; outline: as §2
Bacteroides fragilis [24] = experiment: Antimicrobial activity against Bacteroides fragilis ATCC 25285 at 50 ug/disk incubated for 20 +/- 4 hrs by agar disk diffusion method; format: functional; settings: read-out: DIZ
Outline: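 Anaerobic disk diffusion: MH agar + 5% horse blood seeded from a 0.5 McFarland swab, with discs of 50 μg compound (10 μl of 5 g/L DMSO solution) and a DMSO control disc. Kept at 35 ± 2 °C under anaerobic conditions for 20 ± 4 h; inhibition diameters recorded.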

HCT-116 = experiment: Cytotoxicity against human HCT116 cells assessed as decrease in cell viability in MTT assay; format: cell-based; outline: as §3
Listeria monocytogenes [25] = experiment: Synergistic antimicrobial activity against Listeria monocytogenes clinical isolate assessed as DIZ at 50 ug/disk incubated for 20 +/- 4 hrs in presence of fosfomycin by agar disk diffusion method (reference value: 6 millimeter); format: functional; settings: read-out: DIZ
Listeria monocytogenes [26] = experiment: Antimicrobial activity against Listeria monocytogenes clinical isolate at 50 ug/disk incubated for 20 +/- 4 hrs by agar disk diffusion method; format: functional; settings: read-out: DIZ
Outline: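 Disk diffusion on MH agar with 5% horse blood, seeded by swab from a 0.5 McFarland suspension. Discs held 50 μg compound from a 5 g/L DMSO solution, with a DMSO-only control disc. Aerobic incubation at 35 ± 2 °C for 20 ± 4 h; inhibition zone diameter read.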

Staphylococcus aureus = experiment: Antimicrobial activity against Staphylococcus aureus clinical isolate at 50 ug/disk incubated for 20 +/- 4 hrs by agar disk diffusion method; format: functional; settings: read-out: DIZ; outline: as §2
Enterobacter cloacae = experiment: Antimicrobial activity against Enterobacter cloacae clinical isolate at 50 ug/disk incubated for 20 +/- 4 hrs by agar disk diffusion method; format: functional; settings: read-out: DIZ; outline: as §2
Escherichia coli [27] = experiment: Antimicrobial activity against Escherichia coli ATCC 25922 at 50 ug/disk incubated for 20 +/- 4 hrs by agar disk diffusion method; format: functional; settings: read-out: DIZ; outline: as §2

SMILES	MIC (Bacteroides fragilis [1]) [µg/mL]	zone of inhibition at 50 µg/disc (Klebsiella pneumoniae) [mm]	zone of inhibition at 50 µg/disc (Enterococcus faecalis [2]) [mm]	MIC (Escherichia coli [3]) [µM]	IC50 (Huh-7) [µM]	zone of inhibition at 50 µg/disc (Enterococcus faecium [4]) [mm]	zone of inhibition at 50 µg/disc (Morganella morganii [5]) [mm]	zone of inhibition at 50 µg/disc (Enterococcus faecium [6]) [mm]	zone of inhibition at 10000 µM (Escherichia coli [7]) [mm]	IC50 (MCF7) [µM]	zone of inhibition at 50 µg/disc (Morganella morganii [8]) [mm]	MIC [9] [µg/mL]	zone of inhibition at 50 µg/disc (Listeria monocytogenes [10]) [mm]	MIC [11] [µg/mL]	zone of inhibition at 50 µg/disc (Enterococcus faecium [12]) [mm]	MIC (Listeria monocytogenes [13]) [µg/mL]	zone of inhibition at 50 µg/disc (Enterococcus faecalis [14]) [mm]	zone of inhibition at 50 µg/disc (Enterococcus faecalis [15]) [mm]	zone of inhibition at 50 µg/disc (Enterococcus faecium [16]) [mm]	zone of inhibition at 50 µg/disc (Proteus mirabilis) [mm]	other results
O=C(Nc1nnc(-c2ccc(C(F)(F)F)cc2)o1)c1ccc(Cl)nc1	2 (≈ 5.42 µM)	6	23	1 (≈ 0.369 µg/mL)	> 25	22	6	25	6	> 25	6	8 (≈ 21.7 µM)	30	1 to 2 (≈ 2.71 to 5.42 µM)	26	8 (≈ 21.7 µM)	23	22	24	6	MIC (Enterococcus faecium [17]): 2 µg/mL (≈ 5.42 µM); zone of inhibition at 50 µg/disc (Enterococcus faecium [18]): 24 mm; zone of inhibition at 50 µg/disc [19]: 28 mm; diameter of the inhibition zone (DIZ) (Escherichia coli [20]): 22.05 mm; zone of inhibition at 50 µg/disc (Enterococcus faecium [21]): 22 mm; zone of inhibition at 50 µg/disc (Enterococcus faecium [22]): 24 mm; zone of inhibition at 50 µg/disc (Enterococcus faecium [23]): 23 mm; zone of inhibition at 50 µg/disc (Bacteroides fragilis [24]): 16 mm; IC50 (HCT-116): > 25 µM; zone of inhibition at 50 µg/disc (Listeria monocytogenes [25]): 29 mm; zone of inhibition at 50 µg/disc (Listeria monocytogenes [26]): 31 mm; zone of inhibition at 50 µg/disc (Staphylococcus aureus): 30 mm; zone of inhibition at 50 µg/disc (Enterobacter cloacae): 6 mm; zone of inhibition at 50 µg/disc (Escherichia coli [27]): 6 mm
O=C(Nc1nnc(-c2ccc(C(F)(F)F)cc2)o1)c1cccc(Cl)c1	1 to 2 (≈ 2.72 to 5.44 µM)	6	23	0.25 (≈ 0.0919 µg/mL)	20	26	6	25	6	15	6	16 to 32 (≈ 43.5 to 87 µM)	33	0.0625 to 0.25 (≈ 0.17 to 0.68 µM)	26	8 (≈ 21.8 µM)	20	24	24	6	MBC (Escherichia coli [3]): 16 µM (≈ 5.88 µg/mL); MIC (Enterococcus faecium [17]): 0.0625 to 0.25 µg/mL (≈ 0.17 to 0.68 µM); zone of inhibition at 50 µg/disc (Enterococcus faecium [18]): 24 mm; zone of inhibition at 50 µg/disc [19]: 27 mm; diameter of the inhibition zone (DIZ) (Escherichia coli [20]): 22.6 mm; zone of inhibition at 50 µg/disc (Enterococcus faecium [21]): 22 mm; zone of inhibition at 50 µg/disc (Enterococcus faecium [22]): 23 mm; zone of inhibition at 50 µg/disc (Enterococcus faecium [23]): 21 mm; zone of inhibition at 50 µg/disc (Bacteroides fragilis [24]): 11 mm; IC50 (HCT-116): 10 µM; zone of inhibition at 50 µg/disc (Listeria monocytogenes [25]): 30 mm; zone of inhibition at 50 µg/disc (Listeria monocytogenes [26]): 28 mm; zone of inhibition at 50 µg/disc (Staphylococcus aureus): 28 mm; zone of inhibition at 50 µg/disc (Enterobacter cloacae): 6 mm; zone of inhibition at 50 µg/disc (Escherichia coli [27]): 6 mm
